# High-throughput results as filed in PubChem BioAssay.
# An excerpt weighted towards active compounds, which were near 3.5% of everything screened.
# MrgX1 antag – antagonists of human MrgX1 receptor, primary screen, HEK293 cells, Fluo-4 calcium flux; AID 588676, 2011; BAM8-22 antagonism; hits give low values; 310,000 compounds, 1.3% hits; Mas-related G-protein coupled receptor member X1 (Homo sapiens), Q96LB2; B-score at 10 µM;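 active means calcium-response B-score plate-corrected more than 3 library SD below zero, starting fluorescence within 5 deviations, no agonist response on first addition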;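 further: peak minus trough fluorescence over baseline after final BAM8-22 challenge near maximal dose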
# Target sequence (Q96LB2 whole entry, looked up): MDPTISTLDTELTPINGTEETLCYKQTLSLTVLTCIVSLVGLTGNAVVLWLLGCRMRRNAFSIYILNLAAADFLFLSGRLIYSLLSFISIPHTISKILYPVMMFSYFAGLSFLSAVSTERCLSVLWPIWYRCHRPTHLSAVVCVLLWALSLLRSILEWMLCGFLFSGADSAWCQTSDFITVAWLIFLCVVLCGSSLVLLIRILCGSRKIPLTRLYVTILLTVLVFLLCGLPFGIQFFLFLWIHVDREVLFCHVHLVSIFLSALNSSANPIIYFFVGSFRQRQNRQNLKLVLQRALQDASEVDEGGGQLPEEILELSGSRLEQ
# MrgX1 PAM – positive allosteric modulators of MrgX1, primary screen, HEK293 cells, Fluo-4 calcium flux; Mas-related G-protein coupled receptor member X1 (Homo sapiens), Q96LB2; FDSS; hits give high values; B-score at 10 µM; 310,000 compounds, 0.63% hits; AID 588675, 2011;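 active means plate-corrected calcium response at least 3 library SD above typical, normal starting fluorescence, not activating the receptor alone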;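 further: compound read alongside a low EC10 to EC30 dose of BAM8-22 agonist; peak minus trough fluorescence over baseline measured at the second addition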
# MrgX1 agonist – agonists of human MrgX1 receptor, primary screen, HEK293 cells, Fluo-4 calcium flux; 310,000 compounds, 0.44% hits; Mas-related G-protein coupled receptor member X1 (Homo sapiens), Q96LB2; Fluo-4 calcium fluorescence, agonist mode; hits give high values; AID 588627, 2011; B-score at 10 µM;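 active means calcium response B-score plate-corrected fluorescence ratio at least 3 library SD, with starting fluorescence B-score inside 5 SD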
#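 times = overnight plating, then 30 min 37 °C plus 30 min room-temperature dye loading | assay system = stable human MrgX1 HEK293 cell line | input = fifteen thousand cells per well | signal = kinetic calcium dye fluorescence, Fluo-4 NW | dosing = compound delivered in addition one of three | read-out = B-scored fluorescence response ratio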
# RGS4 pot – RGS4 potentiators or activators, primary screen, cell-based, HEK293 M3R inducible RGS4, calcium flux; 310,000 compounds, 0.92% hits; B-score at 10 µM; carbachol calcium flux Fluo4; hits give low values; AID 463111, 2010;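 active means B-score of the integrated calcium signal more than 4 SD below the library mean, with starting fluorescence not abnormally high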;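 further: negative B-score means reduced calcium response which marks RGS4 activation or potentiation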
#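 Material: M3R-expressing HEK293 line, RGS4 induced by doxycycline | Schedule: Overnight RGS4 induction, 30 min dye load 37 °C, 20 min compound RT | Measured by: Fluo4 fluorescence kinetic imaging of calcium | Read-out: Integrated calcium ratio converted to B score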
# RGS4 inh – RGS4 inhibitors, primary screen, cell-based, HEK293 M3R inducible RGS4, calcium flux | Regulator of G-protein signaling 4 (Homo sapiens), P49798 | Fluo-4 calcium flux; hits give high values; triggered by carbachol at its EC20 | B-score at 10 µM | 310,000 compounds, 0.45% hits;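 active means B-score, a plate-corrected calcium signal, over three deviations above library mean, with baseline fluorescence within five deviations of library mean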;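 further: RGS4 expression induced by doxycycline in cells with stable M3 receptor; B-score is computed from the integrated fluorescence ratio over baseline after carbachol; higher B-score means a larger calcium signal and so more RGS4 inhibition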
# Target sequence (P49798 whole entry, looked up): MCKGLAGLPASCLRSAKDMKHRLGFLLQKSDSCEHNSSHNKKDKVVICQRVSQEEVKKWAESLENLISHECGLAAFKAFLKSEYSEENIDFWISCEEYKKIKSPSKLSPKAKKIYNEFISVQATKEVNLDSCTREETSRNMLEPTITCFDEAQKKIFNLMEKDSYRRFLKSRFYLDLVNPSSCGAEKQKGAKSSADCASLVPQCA
# * marks the source's active call; other numbers are inactive results; i = inactive; nt = not tested or not shown.
SMILES,MrgX1 antag,MrgX1 PAM,MrgX1 agonist,RGS4 pot,RGS4 inh
CC1CCC(C(C)C)C(OC(=O)Cn2c(COc3ccccc3)[n+](C)c3ccccc32)C1 (stereo not given),-14.4*,i,i,-8.03*,i
CC/C(=N\N1CCCCCC1)c1c(O)n(-c2ccc(C)cc2)c(=O)[nH]c1=O,i,11.3*,i,i,i
CCc1cc(=O)oc2c(C)c(OCC(=O)N3C[C@H]4C[C@@H](C3)c3cccc(=O)n3C4)ccc12,i,i,i,i,i
CCC(=O)OC1(Cc2ccc(CC)cc2)CC(C)N(C)CC1C (stereo not given),i,i,i,i,i
C[N+]1(C)C2CCC1CC(OC(=O)C(CO)c1ccccc1)C2 (stereo not given),i,i,i,-8.62*,i
Cc1ccc(C[n+]2c(-c3ccc(C)cc3)cc(-c3ccc(C)cc3)cc2-c2ccc(C)cc2)cc1,-13.4*,i,i,-7.21*,i
CC[C@H](C)[C@@H]1O[C@@]2(C=CC1C)CC1C[C@@H](CC=C(C)C(O[C@H]3CC(OC)C(O[C@H]4CC(OC)C(O)C(C)O4)C(C)O3)C(C)C=CC=C3CO[C@@H]4C(O)C(C)=C[C@@H](C(=O)O1)[C@]34O)O2 (stereo not given in full),i,i,i,nt,nt
CCOC(=O)C1(CCc2ccccc2)CCN(Cc2cccc3c2OCO3)CC1,i,i,i,-7.54*,i
C=C(C=O)C[C@@H]1C[C@H](O)C2OC3C[C@]4(C)OC5/C=C\CC6OC7C(CC=CCC6OC5CCCC4OC3CC2O1)OC1CC2OC3CC(=O)OC3C[C@@H](C)C[C@@]2(C)OC1C[C@@H]7C (stereo not given in full),nt,nt,nt,-9.74*,i
O=c1ccc2cc(O[C@@H]3O[C@@H](CO)[C@H](O)[C@@H](O)[C@@H]3O)c(O)cc2o1,i,i,i,i,i
CCN(CC)C(=O)c1ccc2c(c1)C1C(Cl)C(Sc3ccccc3[N+](=O)[O-])CC1C(C(=O)O)N2 (stereo not given),-6.66*,i,i,i,i
O=c1[nH]c(=O)n(CC2CCCO2)c(O)c1/C=C1\C=Nc2ccccc21 (stereo not given),i,i,34.1*,i,i
C=C(C)[C@@]12OC3(c4ccccc4)O[C@@H]1C1[C@@H]4O[C@]4(CO)[C@@H](O)[C@]4(O)C(=O)C(C)=C[C@H]4[C@@]1(O3)[C@H](C)[C@H]2OC(=O)/C=C/C=C/c1ccccc1 (stereo not given in full),i,i,i,-8.62*,i
C=C1C(=O)O[C@H]2C[C@@H](C)[C@@H]3C=CC(=O)[C@@]3(C)C[C@H]12,i,i,i,i,6.29*
CCOC(=O)C1(CCc2ccccc2)CCN(C2CCSCC2)CC1,i,i,i,i,i
CCOc1cc2c(cc1OCC)-n1cccc1C(c1ccc(C(C)C)cc1)NC2 (stereo not given),-5.22*,i,i,i,i
O=[N+]([O-])c1cc(O)c(O)c([N+](=O)[O-])c1,-5.37*,i,i,nt,nt
CC(C)[C@H]1C(=O)O[C@@H]2CCN3CC=C(COC(=O)[C@](C)(O)[C@]1(C)O)[C@H]23,i,i,i,i,i
CC(C)=CCc1c(O)cc2c(c1O)C(=O)CC(c1ccc(O)cc1)O2 (stereo not given),i,i,i,-7.18*,i
CCOc1ccccc1N=C1SCCCN1C,i,i,i,i,i
CC1=CC2/C=C(\C)CCC(O)C(O)/C=C/C(=O)C23C(=O)NC(CC(C)C)C3C1C (stereo not given),i,i,i,i,i
CCOC(C(=O)OCCC[N+](C)(CC)CC)(c1ccccc1)c1ccccc1,i,i,i,-8.71*,i
CN1CC(C(=O)c2cccc(C(F)(F)F)c2)C(c2ccc(Cl)cc2)C1 (stereo not given),i,i,i,i,i
CN1C(=O)C(=Cc2ccccc2OCc2ccccc2Cl)C(=O)N(C)C1=O,i,i,i,i,i
CCCOC(=O)c1ccc(-[n+]2c(-c3ccccc3)cc(-c3ccccc3)cc2-c2ccccc2)cc1,i,i,34*,-7.16*,i
SMILES,MrgX1 antag,MrgX1 PAM,MrgX1 agonist,RGS4 pot,RGS4 inh
CCn1cc(C(=O)N2CCC3(CC2)OCCO3)c(=O)c2cc(S(=O)(=O)N3CCCC3)ccc21,i,i,i,i,i
CN1C(=O)/C(=C/c2ccc(N3CCCCCC3)o2)C(=O)NC1=S,i,i,32*,i,i
CCN(CC)c1ccc(N=Cc2c(O)n(Cc3ccco3)c(=O)[nH]c2=O)cc1,i,i,i,i,i
O=C1NC(=O)C(=Cc2ccc(OCCOc3ccc([N+](=O)[O-])cc3)cc2)C(=O)N1,-4.85*,i,i,i,i
CC1Oc2cc3c(-c4c(O)cc(O)c5c(O)c6c(cc45)OC(C)C(C)C6=O)c(O)cc(O)c3c(O)c2C(=O)C1C (stereo not given),-5.9*,i,i,i,i
O=c1[nH]c(=O)n(-c2ccc(F)cc2)c(O)c1/C=C1\C=Nc2ccccc21,i,i,i,i,i
CCOc1cc2c(cc1OCC)-n1cccc1C(c1ccc(F)cc1)NC2 (stereo not given),i,i,i,i,i
CC1C(OC(=O)CCC(=O)NC(C)(C)CO)O[C@H]2OC3(C)CC[C@H]4[C@H](C)CCC1C24OO3 (stereo not given in full),i,i,i,i,i
OC(CN1CCC(c2c[nH]c3ccccc23)CC1)C(F)(F)F (stereo not given),i,i,i,i,i
Cc1ccc2c(c1Cl)NC(C(=O)O)C1CC(Sc3ccccc3[N+](=O)[O-])C(Cl)C21 (stereo not given),i,i,i,i,i
CCn1c(O)c(/C=N/NC(=O)c2ccccc2)c(=O)n(CC)c1=S,i,i,48.6*,i,i
COc1ccc(-n2nc(C(=O)NCC(=O)N3CCC4(CC3)OCCO4)c3ccccc3c2=O)c(OC)c1,i,i,i,i,i
Cc1cc(C=C2C(=O)NC(=S)NC2=O)c(C)n1C1CCCC1,i,i,i,i,i
CN1C(=O)C(=Cc2ccc(N3CCCCCC3)o2)C(=O)N(C)C1=S,i,i,28.6*,nt,nt
CCN(CCO)c1ccc(N=Cc2c(O)n(C)c(=S)[nH]c2=O)cc1,i,i,43.3*,i,i
CN1C(=O)C(=Cc2ccccc2OS(=O)(=O)c2ccccc2)C(=O)N(C)C1=O,i,i,i,i,i
CCOc1cc2c(cc1OCC)-n1cccc1C(c1cccc([N+](=O)[O-])c1)NC2 (stereo not given),i,i,i,i,i
